Assay outcomes deposited in PubChem BioAssay by Johns Hopkins Ion Channel Center.
TRPC4 act = activators of mouse TRPC4 channel, primary screen, Fluo4 calcium, HEK293 TRPC4beta/mu-opioid cells; Short transient receptor potential channel 4 (Mus musculus), Q9QUQ5; AID 2237, 2010; B-score at 10 µM; actives 0.49% (n = 310,000); Fluo4 calcium fluorescence; active compounds read high;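 active means B-score above 5 SD of library B-scores, and initial fluorescence ratio not above library mean plus 5 SD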;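 further: positive B-score marks a calcium rise read as TRPC4 activation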
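Material: TRPC4beta and mu-opioid receptor HEK293 stable cells | Incubation: 45 min room-temperature Fluo4 loading, 110 s read | Detection: Kinetic Fluo4 calcium fluorescence | Measure: Integrated baseline-normalised fluorescence ratio, converted to per-well B score | Benchmarks: Low control buffer alone, high control maximal DAMGO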
TRPC6 act = mouse TRPC6 channel activators, primary screen, cell-based, HEK293, membrane potential dye; Short transient receptor potential channel 6 (Mus musculus), Q61143; HEK293-TRPC6 membrane potential dye fluorescence; active compounds read high; B-score at 10 µM; actives 0.13% (n = 310,000); AID 2550, 2010;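 active means B-score of the integrated fluorescence ratio above library mean plus 3 SD, and starting fluorescence ratio within library mean plus 5 SD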;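 further: higher score means more depolarization so channel activation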
TRPC6 inhibitor = mouse TRPC6 channel inhibitors, primary screen, cell-based, HEK293, membrane potential dye. Short transient receptor potential channel 6 (Mus musculus), Q61143. ACh-evoked depolarization; active compounds read low. B-score at 10 µM. actives 1.1% (n = 310,000);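 active means B-score under library mean minus 3 SD, initial fluorescence not abnormally high, positive integrated signal ratio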;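 further: B-score derived from integrated fluorescence ratio over the kinetic read; more negative B-score means stronger inhibition of depolarization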
TRPC4 potent = positive allosteric modulators of TRPC4, primary screen, cell-based, mouse TRPC4beta, HEK293 mu-opioid, Fluo-4 calcium. Short transient receptor potential channel 4 (Mus musculus), Q9QUQ5. DAMGO EC20, Fluo-4 Ca2+ flux; active compounds read high. B-score at 10 µM. actives 0.42% (n = 310,000);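 active means B-score of calcium response area above 5 SD of library B-scores, with initial fluorescence ratio within 5 SD of library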;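 further: B-score of integrated fluorescence ratio over time as area under calcium response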
TRPC4 block = inhibitors of mouse TRPC4 channel, primary screen, Fluo4 calcium, HEK293 TRPC4beta/mu-opioid cells; Short transient receptor potential channel 4 (Mus musculus), Q9QUQ5; DAMGO-evoked Fluo4 calcium flux; active compounds read low; B-score at 10 µM; actives 0.39% (n = 300,000);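 active means B-score over 3 SD under the library average, no early fluorescence shift, positive overall ratio signal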
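Assay system: Stable TRPC4beta/mu-opioid receptor HEK293 cells | Reagent: DAMGO in two steps, submaximal then maximal | Compound dosing: Single concentration per test compound | Signal: Fluo4 Ca2+ flux fluorescence | Evaluation: Per-well B score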
* = called active by the depositor; i = inactive. Compounds with a hit are over-represented: about 2.3% of the library has one in this group of screens.

SMILES | TRPC4 act | TRPC6 act | TRPC6 inhibitor | TRPC4 potent | TRPC4 block
O=C(Nc1ccnn1C1CCN(CCCC2CCCC2)CC1)c1ccccc1Cl | i | i | i | i | -8*
CCc1ccc(C(=O)NNC(=O)CCN2CCN(Cc3ccccc3)CC2)cc1 | i | i | i | 12* | i
COc1ccc(CNC(=O)C(C)OC(=O)CCN2C(=O)C3CC=CCC3C2=O)cc1 (stereo not drawn) | i | i | i | i | i
O=C(c1cc([N+](=O)[O-])[nH]n1)N1CCSCC1 | i | i | i | i | i
Cc1nc(N2CCCCC2)c(C#N)c(C)c1[N+](=O)[O-] | i | i | i | i | -5*
CC(C)c1ccc2[nH]c3c(c2c1)[C@@H]1CCN2C(=O)CCC[C@H](C3)[C@H]12 | i | i | i | i | i
Cc1ccc(S(=O)(=O)N2CCOCC2)cc1NC(=O)CNCC1CCCCC1 | i | i | i | i | i
CCOCCCN1CC(=O)N2[C@@H](Cc3c([nH]c4ccccc34)C2(C)C)C1=O | i | i | i | i | i
CC(C(=O)NCC1CCCO1)n1cccc1C(=O)c1ccccc1 (stereo not drawn) | i | i | i | i | i
N#C/C(=C/c1ccc(N2CCCCCC2)o1)c1ccc(F)cc1 | i | i | i | i | i
COC(=O)c1cc2c(=O)c3ccccc3oc2nc1/C=C/N(C)C | 69* | i | i | i | i
Cc1ccc(C(O)(COC(=O)C(C)C)COC(=O)C(C)C)c(O)c1 | i | i | i | i | i
CSc1nc(NCC(C)C)c2c3c(sc2n1)CN(C)CC3 | i | i | i | i | i
CCc1nccn1S(=O)(=O)c1cc(OC)ccc1OC | i | i | i | i | i
O=c1c2c(-c3ccccc3)csc2ncn1/N=C/c1cccc([N+](=O)[O-])c1O | 68* | i | i | i | -8*
CCCC(=O)N/C(N)=N/c1nc(C)c2ccccc2n1 | i | i | i | 19* | i
O=C(COC(=O)C1CC1)Nc1nc(-c2ccc(F)c(F)c2)cs1 | i | i | i | i | -6*
CN(C(=O)COC(=O)c1sc2ccccc2c1Cl)C1CCCCC1 | i | i | i | 29* | i
CCn1c(SCC(=O)N/N=C(/C)c2ccncc2)nc2ccccc21 | i | i | i | i | i
CCn1c(NC2CCCCC2)nc2ccccc21 | i | i | i | i | -6*
Cc1oc(-c2ccc(Cl)cc2)nc1CN1CCC(C(=O)NCc2cccs2)CC1 | i | i | i | i | -6*
Cc1cc(N2CCOCC2)nc(NCc2ccccc2)n1 | i | i | i | i | i
COc1ccc(OC)c2c(C)cc(N3CCN(C(=O)c4ccc(C)cc4)CC3)nc12 | i | i | i | i | i
CCc1ccc2nc(N(CCCN(C)C)C(=O)c3ccc(S(=O)(=O)N4CCCC4)cc3)sc2c1 | i | i | i | i | i
CC(=O)N1CCC(C(=O)N2CCN(S(=O)(=O)c3ccc(Cl)s3)CC2)CC1 | i | i | i | i | i
CC1CCN(CCCOc2ccc(OCc3ccccc3)cc2)CC1 | i | i | i | i | -6*
COc1ccc([N+](=O)[O-])cc1N(CC(=O)N1CCN(Cc2ccccc2)CC1)S(C)(=O)=O | i | i | i | i | i
Cc1cccc(NC(=O)CCN2CCCC(C)C2)c1 (stereo not drawn) | i | i | i | i | i
CCn1c2ccccc2c2nnc(NN)nc21 | 45* | i | i | 15* | i
CC(C)OC(=O)c1c2nc3ccccc3nc2n2c1[nH]c(=O)c1ccccc12 | i | i | i | 10* | i
